ChEMBL document CHEMBL1134599, “Design and synthesis of [(2,3-dichlorophenyl)piperazin-1-yl]alkylfluorenylcarboxamides as novel ligands selective for the dopamine D3 receptor subtype” (J Med Chem, 2001)
Each block holds one compound with its values, some of them ahead of it.

Assays:
D(2) dopamine receptor = D(2) dopamine receptor (Homo sapiens, UniProt P14416); test: Binding affinity at human dopamine receptor D2
Summary of the method: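 Membranes from CHO cells expressing cloned D2 receptor (labelled primate in methods). Compounds tested at 0.1 nM–10 µM in duplicate with 0.1 nM [3H]YM-09151-2 and 40 µg membrane protein. Buffer was 50 mM Tris pH 7.4 with 120 mM NaCl, bacitracin and aprotinin. Incubated 2 h at room temperature, then filtered on PEI-treated GF/C. Nonspecific binding defined with 10 µM spiperone. IC50 converted to Ki by Cheng-Prusoff. 2–3 independent experiments.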

D(4) dopamine receptor = target: T1, D(4) dopamine receptor (Homo sapiens, UniProt P21917); test: Binding affinity at human dopamine receptor D4
T1 sequence (P21917 whole entry): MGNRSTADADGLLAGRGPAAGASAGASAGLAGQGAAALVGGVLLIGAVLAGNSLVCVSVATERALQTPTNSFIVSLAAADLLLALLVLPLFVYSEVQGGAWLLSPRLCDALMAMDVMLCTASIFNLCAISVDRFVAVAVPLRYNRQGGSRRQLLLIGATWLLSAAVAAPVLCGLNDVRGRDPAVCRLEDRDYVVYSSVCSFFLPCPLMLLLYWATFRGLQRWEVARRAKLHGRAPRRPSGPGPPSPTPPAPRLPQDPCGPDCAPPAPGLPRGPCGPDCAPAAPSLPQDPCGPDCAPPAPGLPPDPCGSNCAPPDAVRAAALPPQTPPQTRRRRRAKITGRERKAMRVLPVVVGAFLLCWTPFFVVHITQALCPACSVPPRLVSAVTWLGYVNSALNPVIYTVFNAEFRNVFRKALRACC
Summary of the method: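 Membranes from CHO cells expressing cloned human D4 receptor, prepared in HEPES buffer with protease inhibitors. Compounds tested at 0.1 nM–10 µM in duplicate with 0.1 nM [3H]YM-09151-2 and 40 µg protein, in 50 mM Tris pH 7.4 with 120 mM NaCl. Incubated 2 h at room temperature, then filtered and counted by scintillation. Nonspecific binding defined with 10 µM spiperone. Ki from IC50 by Cheng-Prusoff. 2–3 independent experiments.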

D(3) dopamine receptor = D(3) dopamine receptor (Homo sapiens, UniProt P35462); test: Binding affinity at dopamine receptor D3
Sequence of D(3) dopamine receptor (P35462 whole entry): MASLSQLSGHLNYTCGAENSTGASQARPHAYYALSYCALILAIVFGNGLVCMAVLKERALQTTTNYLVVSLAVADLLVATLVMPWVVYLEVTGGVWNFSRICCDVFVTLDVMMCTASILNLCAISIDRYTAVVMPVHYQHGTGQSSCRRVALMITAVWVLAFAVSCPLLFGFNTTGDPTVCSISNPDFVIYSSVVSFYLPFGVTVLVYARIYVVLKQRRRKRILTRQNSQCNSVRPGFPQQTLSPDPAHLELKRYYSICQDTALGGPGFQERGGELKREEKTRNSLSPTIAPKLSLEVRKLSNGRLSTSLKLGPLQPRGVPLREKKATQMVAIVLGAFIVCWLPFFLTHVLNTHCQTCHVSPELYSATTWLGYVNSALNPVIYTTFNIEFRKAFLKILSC

[1] = Binding affinity at human dopamine receptor D2

Sequence of D(2) dopamine receptor (P14416 whole entry): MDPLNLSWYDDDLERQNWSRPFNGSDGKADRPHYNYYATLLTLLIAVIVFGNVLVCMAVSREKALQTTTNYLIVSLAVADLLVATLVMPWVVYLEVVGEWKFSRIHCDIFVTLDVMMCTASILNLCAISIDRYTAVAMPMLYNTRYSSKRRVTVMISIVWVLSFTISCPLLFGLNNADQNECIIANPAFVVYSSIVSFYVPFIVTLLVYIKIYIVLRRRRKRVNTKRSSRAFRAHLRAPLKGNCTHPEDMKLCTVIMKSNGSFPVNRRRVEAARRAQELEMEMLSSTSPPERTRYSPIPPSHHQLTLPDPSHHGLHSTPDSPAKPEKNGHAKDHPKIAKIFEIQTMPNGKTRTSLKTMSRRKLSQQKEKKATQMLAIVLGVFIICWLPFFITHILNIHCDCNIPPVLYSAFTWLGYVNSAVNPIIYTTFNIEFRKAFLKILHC

SMILES: Clc1cccc(C(OC2CC3CCC(C2)N3CCCc2ccccc2)c2ccccc2)c1 (stereo not given)
Ki (D(2) dopamine receptor): 0.059 µM
Ki (D(4) dopamine receptor): 0.222 µM
Ki (D(3) dopamine receptor): 0.0727 µM

SMILES: O=C(NCCCN1CCN(c2cccc(Cl)c2Cl)CC1)c1cccc2c1Cc1ccccc1-2
Ki (D(2) dopamine receptor): 1.68 µM
Ki (D(4) dopamine receptor): 0.326 µM
Ki (D(3) dopamine receptor): 0.17 µM

SMILES: Fc1ccc(C(OC2CC3CCC(C2)N3Cc2cc3ccccc3[nH]2)c2ccc(F)cc2)cc1 (stereo not given)
Ki (D(2) dopamine receptor): 0.218 µM
Ki (D(4) dopamine receptor): 0.172 µM
Ki (D(3) dopamine receptor): 0.0532 µM

SMILES: OC1CCc2c(c3ccccc3n2CCCN2CCN(c3ccccc3)CC2)C1 (stereo not given)
Ki (D(2) dopamine receptor): 0.18 µM
Ki (D(4) dopamine receptor): > 4 µM
Ki (D(3) dopamine receptor): 4.01 µM

SMILES: O=C(NCCCCN1CCN(c2cccc(Cl)c2Cl)CC1)c1ccc2c(c1)-c1ccccc1C2
Ki (D(2) dopamine receptor): 0.217 µM
Ki (D(4) dopamine receptor): > 5 µM
Ki (D(3) dopamine receptor): 0.0014 µM

SMILES: Fc1ccc(C(OC2CC3CCC(C2)N3Cc2cccc3ccccc23)c2ccc(F)cc2)cc1 (stereo not given)
Ki (D(2) dopamine receptor): 0.379 µM
Ki (D(4) dopamine receptor): 0.12 µM
Ki (D(3) dopamine receptor): 0.112 µM

SMILES: Fc1ccc(C(OC2CC3CCC(C2)N3Cc2ccccc2)c2ccc(F)cc2)cc1 (stereo not given)
Ki (D(2) dopamine receptor): 0.132 µM
Ki (D(4) dopamine receptor): 0.64 µM
Ki (D(3) dopamine receptor): 0.0633 µM

SMILES: Fc1ccc(C(O[C@H]2C[C@H]3CC[C@@H](C2)N3CCCCc2ccccc2)c2ccc(F)cc2)cc1
Ki (D(2) dopamine receptor): 0.0813 µM
Ki (D(4) dopamine receptor): 0.0681 µM
Ki (D(3) dopamine receptor): 0.0138 µM

SMILES: Fc1ccc(C(OC2CC3CCC(C2)N3Cc2ccc(Cl)c(Cl)c2)c2ccc(F)cc2)cc1 (stereo not given)
Ki (D(2) dopamine receptor): 0.625 µM
Ki (D(4) dopamine receptor): 0.349 µM
Ki (D(3) dopamine receptor): 0.277 µM

SMILES: O=C(NCCCN1CCN(c2ccccc2)CC1)C1c2ccccc2-c2ccccc21
Ki (D(2) dopamine receptor): 0.606 µM
Ki (D(4) dopamine receptor): 2.17 µM
Ki (D(3) dopamine receptor): 0.34 µM

SMILES: O=C1c2ccccc2C(=O)N1CCCCCN1CCN(c2cccc(Cl)c2Cl)CC1
Ki (D(2) dopamine receptor): 0.011 µM
Ki (D(4) dopamine receptor): 0.105 µM
Ki (D(3) dopamine receptor): 0.0078 µM

SMILES: CN1[C@@H]2CC[C@H]1C[C@@H](OC(c1ccc(Cl)cc1)c1ccc(Cl)cc1)C2
Ki (D(3) dopamine receptor): 0.22 µM

SMILES: CN1C2CCC1CC(OC(c1ccccc1)c1ccc(Cl)cc1)C2 (stereo not given)
Ki (D(2) dopamine receptor): 1.74 µM
Ki (D(4) dopamine receptor): 1 µM
Ki (D(3) dopamine receptor): 5.38 µM

SMILES: CN1C2CCC1CC(OC1c3ccccc3Cc3ccccc31)C2 (stereo not given)
Ki (D(2) dopamine receptor): 0.672 µM
Ki (D(4) dopamine receptor): 0.541 µM
Ki (D(3) dopamine receptor): 0.193 µM

SMILES: Fc1ccc(C(OCCN2C3CCC2CC(OC(c2ccc(F)cc2)c2ccc(F)cc2)C3)c2ccc(F)cc2)cc1 (stereo not given)
Ki (D(2) dopamine receptor): 0.927 µM
Ki (D(4) dopamine receptor): 0.868 µM
Ki (D(3) dopamine receptor): 0.214 µM

SMILES: c1ccc(N2CCN(CCCn3c4ccccc4c4ccccc43)CC2)cc1
Ki (D(3) dopamine receptor): 2.42 µM

SMILES: C=CCN1C2CCC1CC(OC(c1ccc(F)cc1)c1ccc(F)cc1)C2 (stereo not given)
Ki (D(3) dopamine receptor): 0.13 µM

SMILES: O=C1c2ccccc2C(=O)N1CCCCN1CCN(c2cccc(Cl)c2Cl)CC1
Ki (D(2) dopamine receptor): 0.12 µM
Ki (D(4) dopamine receptor): 0.368 µM
Ki (D(3) dopamine receptor): 0.0041 µM

SMILES: CN1C2CCC1CC(OC(c1ccc(F)cc1)c1ccc(F)cc1)C2 (stereo not given) [DIFLUOROBENZTROPINE]
Ki (D(3) dopamine receptor): 0.145 µM

The next lines start with the values.

Ki (D(3) dopamine receptor): 6.1 µM
SMILES: CCN(CC)CCOCCOC1(c2ccccc2)CCCC1

Ki (D(2) dopamine receptor): 0.825 µM
Ki (D(4) dopamine receptor): 0.679 µM
Ki (D(3) dopamine receptor): 1.46 µM
SMILES: O=C(NCCCN1CCN(c2ccccc2)CC1)c1ccc2c(c1)Cc1ccccc1-2

Ki (D(3) dopamine receptor): > 5 µM
SMILES: C[C@@H]1CN(CCCN(c2ccccc2)c2ccccc2)C[C@H](C)N1CCCc1ccccc1

Ki (D(3) dopamine receptor): > 8 µM
SMILES: C[C@@H]1CN(CCCn2c3ccccc3c3ccccc32)C[C@H](C)N1C

Ki (D(2) dopamine receptor): 0.473 µM
Ki (D(4) dopamine receptor): 0.791 µM
Ki (D(3) dopamine receptor): 0.43 µM
SMILES: O=C(NCCCN1CCN(c2ccccc2)CC1)c1cccc2c1Cc1ccccc1-2

Ki (D(2) dopamine receptor): 1.12 µM
Ki (D(4) dopamine receptor): > 4 µM
Ki (D(3) dopamine receptor): 2.52 µM
SMILES: Fc1ccc(C(OCCOC2CC3CCC(C2)N3)c2ccc(F)cc2)cc1 (stereo not given)

Ki (D(3) dopamine receptor): > 4 µM
SMILES: Clc1ccccc1N1CCN(CCCn2c3ccccc3c3ccccc32)CC1

Ki (D(3) dopamine receptor): > 4 µM
SMILES: C[C@@H]1CN(CCCn2c3ccccc3c3ccccc32)C[C@H](C)N1CCCc1ccccc1

Ki (D(2) dopamine receptor): 0.089 µM
Ki (D(4) dopamine receptor): 1.85 µM
Ki (D(3) dopamine receptor): 0.0014 µM
SMILES: O=C(NCCCCN1CCN(c2cccc(Cl)c2Cl)CC1)c1cccc2c1-c1ccccc1C2=O

Ki (D(2) dopamine receptor): 0.01 µM
Ki (D(4) dopamine receptor): 0.391 µM
Ki (D(3) dopamine receptor): 0.019 µM
SMILES: O=C(NCCCCN1CCN(c2cccc(Cl)c2Cl)CC1)C1c2ccccc2-c2ccccc21

Ki (D(2) dopamine receptor): 0.512 µM
Ki (D(4) dopamine receptor): 3.99 µM
Ki (D(3) dopamine receptor): 0.036 µM
SMILES: O=C(NCCCN1CCN(c2cccc(Cl)c2Cl)CC1)c1cccc2c1-c1ccccc1C2=O

Ki (D(3) dopamine receptor): > 8 µM
SMILES: C[C@@H]1CN(CCCn2c3ccc(Br)cc3c3cc(Br)cc(Br)c32)C[C@@H](C)N1

Ki (D(3) dopamine receptor): > 8 µM
SMILES: C[C@@H]1CN(CCCn2c3ccccc3c3cc(N)ccc32)C[C@H](C)N1

Ki (D(2) dopamine receptor): 0.777 µM
Ki (D(4) dopamine receptor): 1.38 µM
Ki (D(3) dopamine receptor): 0.43 µM
SMILES: O=C(NCCCN1CCN(c2ccccc2)CC1)c1cccc2c1-c1ccccc1C2=O

Ki (D(3) dopamine receptor): > 8 µM
SMILES: O=C(NCC1c2ccccc2-c2ccccc21)C1CCNCC1

Ki (D(3) dopamine receptor): > 8 µM
SMILES: C[C@@H]1CN(CCCN(c2ccccc2)c2ccccc2)C[C@H](C)N1

Ki (D(4) dopamine receptor): > 5 µM
SMILES: O=C(NCCCCN1CCN(c2cccc(Cl)c2Cl)CC1)c1ccc2c(c1)-c1ccccc1-2

Ki (D(2) dopamine receptor): 2.57 µM
Ki (D(4) dopamine receptor): 0.35 µM
Ki (D(3) dopamine receptor): 0.11 µM
SMILES: O=C(NCCCN1CCN(c2cccc(Cl)c2Cl)CC1)c1ccc2c(c1)Cc1ccccc1-2

Ki (D(2) dopamine receptor): 0.005 µM
Ki (D(4) dopamine receptor): 0.53 µM
Ki (D(3) dopamine receptor): 0.028 µM
SMILES: O=C(NCCCCCN1CCN(c2cccc(Cl)c2Cl)CC1)c1cccc2c1-c1ccccc1C2=O

Ki (D(2) dopamine receptor): 0.414 µM
Ki (D(4) dopamine receptor): 1.14 µM
Ki (D(3) dopamine receptor): 0.024 µM
SMILES: O=C(NCCCN1CCN(c2cccc(Cl)c2Cl)CC1)C1c2ccccc2-c2ccccc21
